This is an account of results in publication PMC7771113 (International Journal for Parasitology: Drugs and Drug …, 2020).

As a reminder, the IC50 is the concentration needed to halve the response being measured. What is called IC90 is the concentration at which the effect reaches the 90% level. Low readings indicate greater potency, high ones weaker potency. As usually defined, the CC50 is the concentration giving 50% cytotoxicity.

For one series, the system named is T. gondii. As to conditions: cited from earlier work.
Series [1] concerns T. gondii RH strain (type I) tachyzoites. The series is described as follows: Antiproliferative assay, tachyzoites of RH strain in LLC-MK2 cells. Type of series: cell-based. As to conditions: Toxoplasma gondii.
Series [2] relates to T. gondii EGS strain (atypical, I/III). The series is described as follows: Antiproliferative assay, tachyzoites of EGS strain. As to conditions: Toxoplasma gondii, 48 h, read-out: T. gondii EGS IC50. Format: cell-based.
For series [3], the system named is T. gondii ME49 strain (type II) tachyzoites. The series is described as follows: Effect on tachyzoites of the ME49 strain in NDHF fibroblasts. Type of series: cell-based, Toxoplasma gondii. As to conditions: 1 μM TST, 0.1 μM SAHA, 24 h.
Series [4] concerns bradyzoites of the EGS strain. Briefly: Activity against bradyzoites of the EGS strain in 96 h-infected NDHF fibroblasts. Type of series: cell-based, Toxoplasma gondii. As to conditions: 48 h; for proliferation or viability of bradyzoites: 1 and 5 μM TST, 0.1 μM SAHA. An outline of the steps: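 Tachyzoites of the EGS strain expressing SAG1mCherry/BAG1sfGFP were grown in NDHF fibroblasts for 96 h, when bradyzoite conversion and spontaneous cyst formation are higher, then treated for 48 h. DMSO was at most 0.1% (v/v). Bradyzoites were imaged by fluorescence microscopy and fluorescence intensity was quantified. Two independent experiments; one-way ANOVA with Bonferroni test.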

The subject of series [5] is i. p. (intra peritoneal) macrophages. Briefly: Cytotoxicity assay in host cells. Type of series: cell-based, mouse. As to conditions: read-out: Macrophages CC50; 48h.
Series [6] can be described thus: Cytotoxicity assay in host cells. Format: cell-based, Human. As to conditions: human, NDHF fibroblasts; for CC50 at 48 h: NDHF CC50, 48h.
The next series has as its system NDHF fibroblasts. The series is described as follows: Cytotoxicity assay in host cells. Type of series: cell-based, Human.
Series [7] can be described thus: Cytotoxicity assay in host cells. As to conditions: mouse, primary microglial cultures (mixed astrocytes/microglia). Format: cell-based.
Series [8] relates to histone H4 (lys16) acetylation in T. gondii. The series is described as follows: Western blot of histone H4 acetylation in treated tachyzoites. Type of series: cell-based, Toxoplasma gondii. As to conditions: 0,2 μM SAHA, 1 μM TST, 48 h. An outline of the steps: (§1)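 Infected NDHF fibroblasts were treated for 48 h. Tachyzoites were released by 30G needle passage, pelleted at 2000 rcf for 10 min and filter-purified; 10^6 parasites were cryolysed with protease inhibitors. Primary antibodies, 1 h: H3 and acetyl-H3 Lys9/14 each 1:1000; H4 1:3000, acetyl-H4 Lys16 1:1000; α-tubulin 1:1000, acetylated α-tubulin 1:2000. Detection by HRP secondaries and ECL. Bands from three experiments were normalised to GAPDH, and acetylated/total ratios were computed.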
For orientation: A western blot detects proteins with antibodies after separation by electrophoresis.

Series [9] concerns histone H3 (Lys 9/14) acetylation in T. gondii. The series is described as follows: Western blot of histone H3 acetylation in treated tachyzoites. Type of series: cell-based, Toxoplasma gondii. As to conditions: 0,2 μM SAHA, 1 μM TST, 48 h. An outline of the steps: as §1
In the next series the test system is T. gondii α-tubulin. Briefly: Western blot of α-tubulin and acetylated α-tubulin in treated tachyzoites. Type of series: cell-based, Toxoplasma gondii. As to conditions: 1 μM TST, 0.1 μM SAHA, 48 h. An outline of the steps:
as §1

The subject of series [10] is T. gondii RH-ACP-YFP tachyzoite mitochondria. The series is described as follows: MitoTracker fluorescence analysis of parasite mitochondria. Format: cell-based, Toxoplasma gondii. As to conditions: 1 μM TST, 0.1 μM SAHA, 24 h. An outline of the steps: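 NDHF fibroblasts infected with RH-ACP-YFP tachyzoites were treated for 24 h, then incubated with 50 nM MitoTracker Red CMXRos for 45 min. Mitochondrial membrane potential and partitioning were assessed by confocal and SR-SIM imaging. Two independent experiments.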

The subject of the next series is T. gondii RH tachyzoites. Briefly: Fluorescence microscopy of cell division and apicoplast. Format: cell-based, Toxoplasma gondii. As to conditions: 1 μM TST, 0.1 μM SAHA, 24 h; for effect on apicoplast: ACP-YFP tachyzoites. The procedure, abridged: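 NDHF fibroblasts were infected with RH-ACP-YFP tachyzoites and treated for 24 h, then fixed 40 min in 4% formaldehyde/PBS and permeabilised 15 min in 0.5% Triton X-100. Staining used anti-SAG1 and rabbit anti-centrin1 (1:1000), Alexa secondaries (1:800) and Hoechst (0.5 μg/mL). Daughter budding was also examined in RH-infected cells with anti-IMC1 (1:1000). Imaging by confocal and SR-SIM; two independent experiments.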

For series [11], the system named is H4 acetylation in T. gondii. As to conditions: ref Bougdour et al., 2009; cited from earlier work.

Where two headings read alike, the source gives them in different places.

As to `COc1cccc(CC(=O)Nc2ccc(C(=O)NO)cc2)c1` [N-hydroxy-4-[2-(3-methoxyphenyl)acetamido]benzamid], in the series on T. gondii (RH strain, ref Loeuillet et al., 2018), the IC50 was 0.35 µM.
`CN1CCc2c(c3ccccc3n2Cc2ccc(C(=O)NO)cc2)C1` [TST, Tubastatin A]: in series [1] (LLC-MK2), the 90% effect concentration (IC90) turned out to be 5 µM. In addition, the half-maximal inhibitory concentration (IC50) in series [1] (LLC-MK2, 24 h) came out at 0.019 ± 0.001 µM; in [1] (LLC-MK2, 48 h, read-out: T. gondii RH IC50) it was 0.52 µM; in series [2], 0.29 µM. Besides, the “tachyzoite proliferation, ME49 strain” value in series [3] is listed as “inhibit tachyzoite proliferation significantly”. In addition, the “proliferation or viability of bradyzoites” value in series [4] is “inhibited significantly”. For the same molecule, in series [5], the 50% cytotoxic concentration (CC50) was 13.5 µM. For the same molecule, half-maximal cytotoxicity in [6] (CC50, NDHF fibroblasts, treatment for 120 h with higher concentrations (20–80 μM)) (CC50 at 120 h) was put at 29.9 µM. Besides, the CC50 at 48 h in series [6] and in series [7] was above 20 µM throughout. Further, the “CC50 times higher than the IC50 obtained for T. gondii” value in the series on NDHF fibroblasts (CC50 in NDHF after 120 h) is given as 57 times. In the series with NDHF fibroblasts (in different types of mammalian cells after 48 h of treatment), the selective index entry is “at least 20”. For the same molecule, the “acetylation levels of H4 (lys16), rH4ac/rH4” value in series [8] was “significant increase”. In addition, the “acetylation levels of H3 (Lys 9/14), rH3ac/rH3” value in [9] is “decrease below the levels of the untreated cells”. Moreover, in the series on T. gondii α-tubulin, the “tubulin acetylation levels, ratio rTubac/rTub” value is “no change”. The “effect on parasite mitochondria (Mitotracker)” value in series [10] is on record as “reduction of the labeling intensity of mitochondria”. Further, the “effect on cell division / daughter cell budding” value in the series on T. gondii RH tachyzoites was “formation of a rounded mass of parasites”. Besides, in the series on T. gondii RH tachyzoites, the effect on apicoplast result was “Alteration at the apicoplast partition”.
As for `CCc1nc(N)nc(N)c1-c1ccc(Cl)cc1` [pyrimethamine], the IC50 in the series on T. gondii (read-out: IC50 against T. gondii, ref Dubar et al., 2011, Martins-Duarte, 2006) is 0.12 µM.
As for `O=C(CCCCCCC(=O)Nc1ccccc1)NO` [SAHA, Suberoylanilide Hydroxamic Acid], in series [3], the “tachyzoite proliferation, ME49 strain” value is reported as “inhibit tachyzoite proliferation significantly”. Moreover, the “amount of bradyzoites in the culture” value in series [4] (0.2 μM SAHA) is on record as “maintained the same amount of bradyzoites in the culture as in the control”. The “proliferation or viability of bradyzoites” value in series [4] is “inhibited significantly”. In series [5], the CC50 turned out to be 4.61 µM. In addition, the CC50 at 48 h in [6] was above 20 µM. Besides, the CC50 at 48 h in series [7] was above 20 µM. In series [8], the “acetylation levels of H4 (lys16), rH4ac/rH4” value is given as “modest increase”. The “acetylation levels of H3 (Lys 9/14), rH3ac/rH3” value in series [9] was “modest increase”. Also, the “effect on parasite mitochondria (Mitotracker)” value in series [10] was “mitochondrion fragmentation”. In the series with T. gondii RH tachyzoites, the “effect on cell division / daughter cell budding” value was “masses of damaged parasites showing several centrosomes” and the effect on apicoplast entry is listed as “apicoplast fragmentation”.
Regarding FR235222, the H4 acetylation result in series [11] is recorded as “increased H4 acetylation”.
